Calls of active or inactive are those of the source. The calls are words filed in the database; no cut-off is given here.
Legend:
[1] = test system: Mus musculus; test: Allergy preventing effect in hen egg […]-sensitized ddY mouse assessed as inhibition of blood flow decrease in tail artery at 20 mg/kg, po after 5 days relative to control; type: functional, organism-based; set-up: dose 20 mg/kg
Method in brief: (§1)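 Male ddY mice, 5 weeks old, sensitized s.c. with 50 µg HEL in complete Freund's adjuvant on day 0. Compound given orally at 20 mg/kg on days 0, 3, 6 and 9, 1 h before measurement. After 10 min prewarming at 37 °C, tail subcutaneous blood flow was read by non-contact laser Doppler for 10 min daily over 9 days without anesthesia. Values are % of each mouse's normal flow, mean ± SE, n = 5, compared with HEL-sensitized controls.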

[2] = test system: Mus musculus; test: Allergy preventing effect in hen egg […]-sensitized ddY mouse assessed as inhibition blood flow decrease in tail artery at 20 mg/kg, po relative to control; type: functional, organism-based; set-up: dose 20 mg/kg; method in brief: as §1
[3] = test system: Platelet; test: Inhibition of platelet aggregation in hen egg […]-sensitized ddY mouse blood after 9 days; type: functional, tissue-based
Method in brief: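 Mice were HEL-sensitized and dosed orally at 20 mg/kg as in the blood-flow assay. On day 9, whole blood was drawn under diethyl ether anesthesia, anticoagulated with 3.8% sodium citrate and held 30 min at room temperature. Aggregation was induced with 8 µM ADP and measured by screen filtration pressure on a whole-blood aggregometer. Read-out is cohesion rate, mean ± SE, n = 5.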

[4] = test system: Mus musculus; test: Allergy preventing effect in hen egg […]-sensitized ddY mouse assessed as inhibition of blood flow decrease in tail artery at 20 mg/kg, po after 6 days relative to control; type: functional, organism-based; set-up: dose 20 mg/kg; method in brief: as §1
[5] = test system: Mus musculus; test: Allergy preventing effect in hen egg […]-sensitized ddY mouse assessed as inhibition of blood flow decrease in tail artery at 20 mg/kg, po after 7 days relative to control; type: functional, organism-based; set-up: dose 20 mg/kg; method in brief: as §1

SMILES	Activity [1]	Activity [2]	Activity [3]	Activity [4]	Activity [5]
OCc1ccccc1O[C@@H]1O[C@H](CO)[C@@H](O)[C@H](O)[C@H]1O	Active	–	–	–	–
O=C(OCc1ccc(O)c(O[C@@H]2O[C@H](CO)[C@@H](O)[C@H](O)[C@H]2O)c1)c1ccccc1	–	Active	Active	–	–
COc1cc(O[C@@H]2O[C@H](CO)[C@@H](O)[C@H](O)[C@H]2O)c2c(c1)O[C@H](c1ccc(O)cc1)CC2=O	–	–	inactive	Active	Active
COc1cc(O)c(C(=O)/C=C/c2ccc(O)cc2)c(O[C@@H]2O[C@H](CO)[C@@H](O)[C@H](O)[C@H]2O)c1	–	–	Active	Active	Active
CC(=O)OC[C@H]1O[C@@H](Oc2cc(COC(=O)c3ccccc3)ccc2O)[C@H](O)[C@@H](O)[C@@H]1O	–	Active	Active	–	–

From ChEMBL document CHEMBL1158043, “Allergy-preventive phenolic glycosides from Populus sieboldii” (J Nat Prod, 2006)
